Test results as given in ChEMBL document CHEMBL1144927, “Discovery of a novel and highly potent noncompetitive AMPA receptor antagonist” (2003).

Key:
[1] = Anticonvulsant activity against audiogenic seizures in DBA/2 mice 30 min after intraperitoneal administration (clonic phase); format: functional; details: Mus musculus, ip, 0.5 h
Method in brief: (§1)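 DBA/2 mice, genetically susceptible to sound-induced seizures (8-12 g, 22-25 days old, either sex), were dosed ip in groups of 10 with vehicle or each dose. Dosing solution was freshly prepared in 50% DMSO/50% sterile 0.9% saline. Mice received auditory stimulation 30 min later and were scored for latency and incidence of seizure phases. ED50 per phase was fitted by Litchfield-Wilcoxon, with 95% confidence limits.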

[2] = Anticonvulsant activity against audiogenic seizures in DBA/2 mice 30 min after intraperitoneal administration (tonic phase); format: functional; details: Mus musculus, ip, 0.5 h; method in brief: as §1

| Structure (SMILES) | ED50 [1] | ED50 [2] |
| --- | --- | --- |
| COc1cc2c(cc1OC)C(c1ccc(N)cc1)=NNC(=O)C2 | 15 µmol/kg | – |
| COc1cc2c(cc1OC)C(c1ccc(F)cc1)N(C(C)=O)CC2 (stereo not given) | 36.8 µmol/kg | 18 µmol/kg |
| COc1cc2c(cc1OC)C(c1ccc(Br)cc1)N(C(C)=O)CC2 (stereo not given) | 43.1 µmol/kg | 16.5 µmol/kg |
| COc1cc2c(cc1OC)C(c1ccc([N+](=O)[O-])cc1)N(C(C)=O)CC2 (stereo not given) | > 100 µmol/kg | > 100 µmol/kg |
| COc1cc2c(cc1OC)C(c1ccc(Cl)cc1)N(C(C)=O)CC2 (stereo not given) | 4.2 µmol/kg | 2.4 µmol/kg |
| COc1cc2c(cc1OC)C(c1ccccc1)N(C(C)=O)CC2 (stereo not given) | 53.5 µmol/kg | 37.7 µmol/kg |
| COc1cc2c(cc1OC)C(c1ccc(N)cc1)N(C(C)=O)CC2 (stereo not given) | 32.1 µmol/kg | 21.1 µmol/kg |
| CC(=O)N1N=C(c2ccc(N)cc2)c2cc3c(cc2C[C@H]1C)OCO3 [TALAMPANEL] | 13.4 µmol/kg | 9.7 µmol/kg |
